Measured values collected from several papers.
MAP2K6: Dual specificity mitogen-activated protein kinase kinase 6 (MAP2K6, Homo sapiens, UniProt P52564)

Cc1c[nH]c2nccc(Oc3c(F)cc(Nc4cc(Cl)nc(N)n4)cc3F)c12  remaining binding (MAP2K6; cell-free assay; competition with immobilised ligand; 0.1 µM): 99%
Cc1ccc(C(=O)NCc2ccsc2)cc1C#Cc1cn(C(C)C)c2ncnc(N)c12  activity vs control (MAP2K6; enzyme activity; inhibitor; 1 µM): 86%
COc1cc(Cl)c(C(=O)N[C@@H](CN[C@H]2CC[C@@H](N)CC2)Cc2ccc(C#N)cc2)cc1-c1ccc(CN[C@H](C)c2ccc(C)cc2)o1  remaining activity (MAP2K6; enzyme activity; inhibitor; 1 µM): 88%
COc1cc2ncnc(Nc3ccc(Oc4ccccc4)c(C)c3C)c2cc1OC  inhibition (MAP2K6; enzyme activity; inhibitor; 1 µM): 2%
COc1cc(Nc2cnc(C#N)c(O[C@H](C)CN(C)C)n2)ncc1-c1cnn(C)c1  remaining activity (MAP2K6; enzyme activity; inhibitor; radiometric; 10 µM): 91%
CO[C@@H](C)c1c(Nc2ccc([C@H](N(C)C(=O)C3CCS(=O)(=O)CC3)C(F)(F)F)cc2)cnc2cc(Cl)nn12  remaining binding (MAP2K6; cell-free assay; competition with immobilised ligand; 1 µM): 91%
CCN1CCC2(CC1)NC(=O)c1c(c3ccc(Cl)c(Cl)c3n1C)C2C#N (racemic)  ΔTm (MAP2K6; thermal stability; DSF; 10 µM): 0 °C
Cc1cc(-n2nc(Cc3cc(F)cc(C(F)(F)F)c3)nc2C)ccc1C(N)=O  remaining binding (MAP2K6; cell-free assay; competition with immobilised ligand; 1 µM): 83%
CC(C)(C)c1nc(-c2cccc(NS(=O)(=O)c3c(F)cccc3F)c2F)c(-c2ccnc(N)n2)s1  remaining activity (Dual specificity mitogen-activated protein kinase kinase 6 (MAP2K6, Homo sapiens, UniProt P52564, S207D/T211D); enzyme activity; inhibitor; radiometric; 1 µM): 96%
COc1cc2ncnc(Nc3ccc(F)c(Cl)c3)c2cc1OCCCN1CCOCC1  remaining signal (MAP2K6; cell-free assay; 0.5 µM): 90.1%
Cn1c2c(c3ccccc31)C(C#N)C(C)(C)NC2=O (stereo not drawn)  ΔTm (MAP2K6; thermal stability; DSF; 10 µM): 0 °C
FC(F)c1nc2ccccc2n1-c1nc(N2CCOCC2)nc(N2CCOCC2)n1  remaining activity (MAP2K6; enzyme activity; inhibitor; 10 µM): 83%
Cn1c2c(Cl)c(Cl)ccc2c2cc[nH]c(=O)c21  ΔTm (MAP2K6; thermal stability; DSF; 10 µM): 0.2 °C
CN(C)C(=O)Cn1cc(-c2nc(C3(c4ccc(-c5cnc(N)nc5)cc4)CC3)no2)cn1  remaining binding (MAP2K6; cell-free assay; competition with immobilised ligand; 1 µM): 100%
CNC(=O)c1cc(Oc2ccc(NC(=O)Nc3ccc(Cl)c(C(F)(F)F)c3)cc2)ccn1  inhibition (MAP2K6; enzyme activity; inhibitor; 10 µM): 99%
O=C(Nc1cnn(-c2csc(C(=O)NC3COC3)c2)c1)Nc1c(F)cccc1Cl  remaining activity (MAP2K6; enzyme activity; inhibitor; 5 µM): 94.4%
CNCc1ccc(-c2cc(-c3nc(-c4ccc(S(=O)(=O)C(C)C)cc4)cnc3N)on2)cc1  inhibition (MAP2K6; enzyme activity; inhibitor; 2 µM): 28%
CN1CCC2(CC1)NC(=O)c1c(c3ccc(Cl)c(Cl)c3n1C)C2C#N (racemic)  ΔTm (MAP2K6; thermal stability; DSF; 10 µM): 0 °C
Cc1ccc(NC(=O)c2ccc(CN3CCN(C)CC3)cc2)cc1Nc1nc(-c2cccnc2)cs1  remaining signal (MAP2K6; cell-free assay; 0.5 µM): 96.5%
CN(C)C1CCN(CC#Cc2nn(C3CCCC3)c3nc(NCc4ccccc4)ncc23)C1 (stereo not drawn)  inhibition (MAP2K6; enzyme activity; inhibitor; FRET; 1 µM): 6%
CS(=O)(=O)CCNCc1ccc(-c2ccc3ncnc(Nc4ccc(OCc5cccc(F)c5)c(Cl)c4)c3c2)o1  remaining signal (MAP2K6; cell-free assay; 0.5 µM): 95.4%
Cc1ccc(Nc2nccc(N(C)c3ccc4c(C)n(C)nc4c3)n2)cc1S(N)(=O)=O  inhibition (MAP2K6; enzyme activity; inhibitor; 10 µM): 90%
CN(C)C(=O)Cn1cc(-c2nc([C@@](C)(c3ccc(-c4cnc(N)nc4)cc3)C3CC3)no2)cn1  remaining binding (MAP2K6; cell-free assay; competition with immobilised ligand; 1 µM): 100%
N#CCCc1ccc2c(c1)-c1[nH]c3ccc([N+](=O)[O-])cc3c1CC(=O)N2  remaining signal (MAP2K6; cell-free assay; 0.5 µM): 97.2%
